Experimental data as given in PubChem BioAssay AID651924 (Vanderbilt Specialized Chemistry Center, 2012).
Active and inactive are the calls of the source. How the calls were made is not given here.

Target: Muscarinic acetylcholine receptor M2 (Homo sapiens) (UniProt P08172)
Experiment: ACh response enhancement at M2 – CHO cells, human M2, selectivity assay for M5 PAM project (AID 651924)
Settings: CHO-K1 hM2/Gqi5, calcium flux Fluo-4, ACh EC20; series mostly up to 30 µM
How it was run: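 Test system: CHO-K1 cells expressing human M2 muscarinic receptor with Gqi5; Timing: compound pre-incubation 1.5 min, acetylcholine stimulation 50 s, 25 °C; Probe or stimulus: acetylcholine EC20; Medium: HBSS with HEPES and probenecid, pH 7.4; Read-out basis: % of maximal acetylcholine response; Signal: calcium fluorescence with Fluo-4 AM, dye loaded 45–60 min at 37 °C.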

Muscarinic acetylcholine receptor M2 (Homo sapiens), sequence (P08172 whole entry, looked up): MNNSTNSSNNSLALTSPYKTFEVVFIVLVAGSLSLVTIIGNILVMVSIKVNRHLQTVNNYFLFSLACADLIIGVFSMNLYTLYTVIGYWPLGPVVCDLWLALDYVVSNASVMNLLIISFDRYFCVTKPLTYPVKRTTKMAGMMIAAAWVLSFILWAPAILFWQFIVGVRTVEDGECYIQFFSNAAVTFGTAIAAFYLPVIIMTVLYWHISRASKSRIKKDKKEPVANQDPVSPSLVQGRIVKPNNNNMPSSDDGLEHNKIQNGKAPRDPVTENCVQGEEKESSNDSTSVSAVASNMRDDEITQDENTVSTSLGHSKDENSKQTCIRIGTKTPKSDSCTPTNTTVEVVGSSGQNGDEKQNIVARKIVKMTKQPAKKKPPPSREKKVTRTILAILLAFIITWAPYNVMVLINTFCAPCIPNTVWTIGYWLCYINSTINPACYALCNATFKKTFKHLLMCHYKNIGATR

## O=C1C(=O)N(CCOc2ccccc2)c2ccc(OC(F)(F)F)cc21
  outcome: inactive
